Hits are enriched below; roughly 1.8% of the tested compounds scored in any of these assays.
Rce1 inh = yeast Rce1p protease inhibitors, primary screen, biochemical, fluorescence, cell-free homogeneous | yeast membranes, quenched prenylated peptide cleavage fluorescence | CAAX prenyl protease 2 (Saccharomyces cerevisiae (strain ATCC 204508 / S288c)), Q03530 | calls only | actives 0.27% (n = 290,000) | AID 2563, 2010;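 active = fall in fluorescence gain of 50% or more versus controls, with final raw signal at or below 3038400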;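 note: plate controls were neutral control wells for no effect and wells lacking membranes for full effect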
Platelet DG rel = inhibitors of platelet dense granule secretion, primary screen, cell-based, MLPCN, human platelets; human platelet-rich plasma, SFLLRN dense granule ATP release, luminescence; inhibition, %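 (compounds screened at 7.5 µM in platelet-rich plasma)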; actives 0.22% (n = 300,000);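 active = mean replicate score, as percent of positive control, at or above 50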
RanGTP-Imp inh = inhibitors of RanGTP-importin-beta interaction, primary screen, biochemical, FRET, CFP-Ran, YFP-importin-beta, homogeneous | cell-free CFP-Ran/YFP-importin-beta FRET ratio | Ran GTPase (GTP-bound) - importin-beta complex | actives 1.1% (n = 300,000) | inhibition, % (test concentration not listed);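 active = more than half of the replicate wells show a fall in the fluorescence ratio signal beyond about 16%, limit read from the data, passing the limit was not always enough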;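 note: 0% = DMSO wells and 100% = Ran loaded with GDP instead of GTP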
Runt-SMMHC FRET = inhibitors of RUNX1 Runt–CBFb-SMMHC binding, primary screen, biochemical, FRET, Cerulean-Runt, Venus-CBFb-SMMHC, uHTS; Runt-related transcription factor 1 (Homo sapiens) + Core-binding factor subunit beta …; Cerulean-Runt/Venus-CBFb-SMMHC FRET ratio 530/480, 1 h; inhibition, % at 20 µM; actives 0.74% (n = 220,000);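 active = mean inhibition across duplicate retests at 20 µM reaching about 50%, limit read from the data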;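 note: 0% = DMSO wells and 100% = wells with excess untagged CBFb-SMMHC; inhibitors lower the FRET ratio by blocking Runt binding to CBFb-SMMHC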
Target sequence (Q01196 whole entry, looked up): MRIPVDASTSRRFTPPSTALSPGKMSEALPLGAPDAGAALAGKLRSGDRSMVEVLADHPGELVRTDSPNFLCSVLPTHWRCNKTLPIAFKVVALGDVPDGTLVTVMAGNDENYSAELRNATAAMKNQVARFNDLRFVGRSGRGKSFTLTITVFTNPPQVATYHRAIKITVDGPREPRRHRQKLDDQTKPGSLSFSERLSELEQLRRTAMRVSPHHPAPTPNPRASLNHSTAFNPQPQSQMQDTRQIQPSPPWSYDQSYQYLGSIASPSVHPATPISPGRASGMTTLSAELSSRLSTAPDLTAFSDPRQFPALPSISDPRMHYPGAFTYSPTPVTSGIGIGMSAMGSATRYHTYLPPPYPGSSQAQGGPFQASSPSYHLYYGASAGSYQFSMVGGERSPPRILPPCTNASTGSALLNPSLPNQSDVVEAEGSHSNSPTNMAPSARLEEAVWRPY
Target sequence (Q13951 whole entry, looked up): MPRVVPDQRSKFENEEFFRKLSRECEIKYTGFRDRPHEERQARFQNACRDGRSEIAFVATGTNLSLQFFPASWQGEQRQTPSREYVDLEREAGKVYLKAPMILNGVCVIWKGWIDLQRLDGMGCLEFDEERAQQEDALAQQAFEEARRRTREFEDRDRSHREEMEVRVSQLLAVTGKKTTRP
Runt-CBFb FRET = inhibitors of RUNX1 Runt–CBFb binding, primary screen, biochemical, FRET, Cerulean-Runt, Venus-CBFb, uHTS | Runt-related transcription factor 1 (Homo sapiens) + Core-binding factor subunit beta … | Cerulean-Runt/Venus-CBFb FRET ratio 530/480, 1 h | inhibition, % at 20 µM | actives 0.46% (n = 220,000) | AID 1496, 2009;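 active = inhibition over about 50% at 20 µM in the single-dose screen, limit read from the data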;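 note: 0% = DMSO wells and 100% = excess unlabeled CBFb competitor control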
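Assay system: Cerulean-Runt domain fusion protein, energy donor; Signal: fluorescence energy transfer, 422 nm excitation, 530/480 nm emission; Timing: 1 h compound exposure, room temperature; Control set: unlabeled CBFb; Medium: Tris buffer pH 7.5 with salts and BSA; Compound: single test concentration of 20 µM, 1% DMSO final; Probe or stimulus: Venus-CBFb 100 nM.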
* = called active by the depositor; i = inactive; ? = inconclusive; . = not tested or not shown; + = active, no number.

SMILES | Rce1 inh | Platelet DG rel | RanGTP-Imp inh | Runt-SMMHC FRET | Runt-CBFb FRET
Oc1ccc(Br)cc1/C=N/n1c(-c2ccccc2)n[nH]c1=S | i | -6.6 | 17.8* | . | .
Cc1cc(OCc2cn3cccnc3n2)ccc1Cl | i | -1.7 | 0.2 | 4.3 | -1.3
CC1(C)N([O-])c2cc([N+](=O)[O-])ccc2[N+]1=O | . | . | . | 85.1* | 63.1*
CCOCCCNC(=O)/C(C#N)=C/c1ccc(-c2ccc(S(=O)(=O)N3CCOCC3)cc2)o1 | i | -7.4 | ? | 9.6 | 3.2
CSCCC(NC(=O)c1ccccc1Cl)C(=O)N1CCN(C(c2ccccc2)c2ccccc2)CC1 (stereo not given) | i | -11.5 | 4.8 | . | .
Cc1ccc(C23CC4CC(CC(CC(=O)N5CCOCC5)(C4)C2)C3)cc1 | i | -3.6 | 24.7* | -15.3 | -3.9
Cc1ccc2nc3nc(NCC4CCCO4)c(C(=O)NC4CCCCC4)cc3c(=O)n2c1 (stereo not given) | i | -1.3 | 177.1* | . | .
CN1C(=O)/C(=C/c2cn(CC(=O)N3CCCCC3)c3ccccc23)c2ccccc21 | i | 54.5* | -7.3 | -9.4 | -4.0
CCOc1ccc(NC(=O)NCc2ccc3c(c2)OCO3)cc1 | i | -4.9 | 9.2 | . | .
CCCCOC(=O)C1=C(N)N2C(=O)C(C)SC2=C(C(=O)OCC)C1c1ccc(O)c(OC)c1 (stereo not given) | i | 4.3 | -0.7 | -2.6 | -0.4
COc1ccc(CN(C)C(=O)CNC(=O)CNC(=O)c2ccc(Cl)cc2Cl)cc1F | i | -3.5 | ? | . | .
N#CCCN(Cc1ccccc1)C(=S)Nc1ccccc1 | i | 15.5 | 1.4 | -4.9 | 0.0
O=C(CCn1c(=O)c2ccccc2n(Cc2cc(=O)n3ccccc3n2)c1=O)NCc1ccco1 | i | 14.5 | -1.3 | 4.5 | -1.0
COc1ccc(CNC(=O)COC(=O)c2cc(-c3ccc(Cl)s3)nc3ccccc23)cc1 | i | 20.9 | 16.6* | -5.6 | -1.8
CC(C)c1c(C(=O)N/N=C/c2ccco2)nnn1-c1nonc1N | i | 5.6 | -1.2 | . | .
Cc1cc(Cl)n2c(nc3ccccc32)c1C#N | i | -1.1 | ? | -16.7 | 1.1
COCCn1nnnc1CN1CCN(C(=O)c2ccco2)CC1 | i | 1.6 | 4.6 | . | .
Cc1cc(NC(=O)CCC(=O)N(CC(=O)NC2CCCC2)c2ccc(Cl)cc2)no1 | i | 0.2 | -1.4 | . | .
Cc1cc(NC(=O)c2ccc(F)cc2)no1 | i | 4.4 | -2.2 | . | .
CC1CCN(C(=O)C2CCN(S(=O)(=O)c3ccc(-n4cnnn4)cc3)CC2)CC1 | + | 3.1 | -2.6 | . | .
CC(C)NC(=O)/C(C#N)=C/c1cccc(NC(=O)c2ccccc2Cl)c1 | i | 2.2 | -3.2 | 8.1 | 0.3
COCCCNC(=O)c1cc2c(=O)n3cc(C)ccc3nc2nc1NCC1CCCO1 (stereo not given) | i | 4.9 | 172.9* | 59.6* | 18.8
CCOc1ccc(-c2ccc(SC)nn2)cc1 | i | 94.8* | -1.1 | 1.9 | 1.8
CCOc1cccc(-c2c(C(=O)N/N=C/c3c(F)cccc3Cl)nnn2-c2nonc2N)c1 | + | -11.9 | 3.9 | . | .
Cc1ccc(-c2c(C(=O)N/N=C/c3cccc(Cl)c3)nnn2-c2nonc2N)cc1 | + | 17.8 | 2.3 | . | .
O=[N+]([O-])c1ccccc1NCc1c(O)ccc2ccccc12 | i | -4.9 | -7.5 | -2.3 | 2.0
O=C(Oc1c(CN2CCOCC2)cc(Cl)c2cccnc12)c1ccccc1F | i | 8.5 | 33.3* | 3.5 | -0.6
CCN(C(=O)c1cc2ccccc2oc1=O)c1ccccc1 | i | -11.6 | -0.9 | -0.2 | -0.9
Cc1ccc2cc(C#N)c(N3CCCN(C(=O)C4CCCO4)CC3)nc2c1C (stereo not given) | i | 2.6 | 50.1* | 64.3* | 6.3
Cc1ccccc1C(=O)N=c1c(C#N)cc2c(=O)n3cccc(C)c3nc2n1Cc1ccco1 | i | 14.4 | 110.3* | 57.8* | 124.0*
